# Results from ChEMBL document CHEMBL3399946, “Structure-activity relationships of substituted 1H-indole-2-carboxamides as CB1 receptor allosteric modulators” (Bioorg Med Chem, 2015).
# Columns and labels:
# Cannabinoid receptor 1 [1] = target: T1, Cannabinoid receptor 1 (Homo sapiens, UniProt P21554); assay: Antagonist activity at human CB1 receptor expressed in CHO-RD-HGA16 cells assessed as inhibition of CP55940-induced calcium mobilization incubated for 15 mins prior to CP55940 addition by FLIPR assay; type: functional, cell-based
# [2] = target: Cannabinoid receptor 2 (Homo sapiens) (UniProt P34972); assay: Agonist activity at human CB2 receptor expressed in CHO-RD-HGA16 cells at 10 uM after 15 mins by FLIPR assay relative to CP55940; type: cell-based
# How it was run: (§1)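 Stably transfected CHO-RD-HGA16 cells (human CB1, or CB2 for line 2) seeded the day before (CB1 25,000, CB2 30,000 cells/well), cultured overnight at 37°C, 5% CO2. Loaded 45 min at 37°C with Calcium 5 dye in HBSS/20 mM HEPES/2.5 mM probenecid, pH 7.4.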
# [3] = target: Cannabinoid receptor 2 (Homo sapiens) (UniProt P34972); assay: Antagonist activity at human CB2 receptor expressed in CHO-RD-HGA16 cells assessed as inhibition of CP55940-induced calcium mobilization at 10 uM incubated for 15 mins prior to CP55940 addition by FLIPR assay; type: functional, cell-based
# Cannabinoid receptor 1 [4] = target: T1, Cannabinoid receptor 1; assay: Agonist activity at human CB1 receptor expressed in CHO-RD-HGA16 cells at 10 uM after 15 mins by FLIPR assay relative to CP55940; type: cell-based; how it was run: as §1
# Cannabinoid receptor 1 [5] = target: T1, Cannabinoid receptor 1; assay: Allosteric modulation of human CB1 receptor expressed in CHO-RD-HGA16 cells assessed as reduction of CP55940 Emax by calcium mobilization assay; type: functional, cell-based
# How it was run: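 CB1-expressing CHO-RD-HGA16 cells seeded at 25,000/well the previous day and loaded with Calcium 5 dye for 45 min at 37°C (HBSS, 20 mM HEPES, 2.5 mM probenecid, pH 7.4). Pretreated 15 min at 37°C with a single concentration of test compound, then serial dilutions of CP55,940 added on FLIPR Tetra. Fluorescence plotted against agonist concentration.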
# T1 sequence (P21554 whole entry): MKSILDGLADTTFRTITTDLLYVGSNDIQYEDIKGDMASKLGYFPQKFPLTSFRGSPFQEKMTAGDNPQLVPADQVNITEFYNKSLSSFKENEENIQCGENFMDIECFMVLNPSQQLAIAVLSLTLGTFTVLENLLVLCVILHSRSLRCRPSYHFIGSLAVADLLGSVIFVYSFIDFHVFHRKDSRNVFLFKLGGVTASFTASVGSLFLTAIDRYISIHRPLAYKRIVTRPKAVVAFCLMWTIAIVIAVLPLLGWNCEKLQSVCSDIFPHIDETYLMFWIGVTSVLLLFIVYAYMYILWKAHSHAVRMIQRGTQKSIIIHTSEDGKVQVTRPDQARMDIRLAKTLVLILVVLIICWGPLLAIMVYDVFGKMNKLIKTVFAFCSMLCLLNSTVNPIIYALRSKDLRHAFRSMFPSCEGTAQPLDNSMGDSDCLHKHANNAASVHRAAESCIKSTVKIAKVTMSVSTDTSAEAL
# Cannabinoid receptor 2 (Homo sapiens), sequence (P34972 whole entry): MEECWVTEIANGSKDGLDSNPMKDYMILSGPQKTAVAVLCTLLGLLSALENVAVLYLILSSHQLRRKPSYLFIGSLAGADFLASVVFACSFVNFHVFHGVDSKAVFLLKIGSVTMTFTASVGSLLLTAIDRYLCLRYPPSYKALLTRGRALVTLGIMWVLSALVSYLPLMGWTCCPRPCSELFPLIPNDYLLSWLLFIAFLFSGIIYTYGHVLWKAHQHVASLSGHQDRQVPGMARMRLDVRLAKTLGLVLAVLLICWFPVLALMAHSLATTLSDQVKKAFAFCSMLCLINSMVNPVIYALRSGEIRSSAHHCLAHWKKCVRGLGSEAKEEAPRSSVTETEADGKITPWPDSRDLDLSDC
SMILES,IC50 (Cannabinoid receptor 1 [1]) [nM],Activity [2] [%],inhibition [3] [%],Activity (Cannabinoid receptor 1 [4]) [%],Activity (Cannabinoid receptor 1 [5])
CCc1c(C(=O)NCCc2ccc([N+](=O)[O-])cc2)[nH]c2ccc(Cl)cc12,5740,< 30,34.8,< 30,
CCc1c(C(=O)NCCc2ccc(N(CC)CC)cc2)[nH]c2ccc(Cl)cc12,483,< 30,,< 30,
CCN(CC)c1ccc(CCNC(=O)c2cc3cc(Cl)ccc3[nH]2)cc1,79,< 30,0.7,< 30,Dose-dependent effect
CCc1c(C(=O)NC2CCN(Cc3ccccc3)C2)[nH]c2ccc(Cl)cc12 (configuration not stated),4760,< 30,-6.2,< 30,
CCCCCCNc1ccc(CCNC(=O)c2[nH]c3ccc(Cl)cc3c2CC)cc1,3620,< 30,,< 30,
CCc1c(C(=O)NCCc2cccc(N(C)C)c2)[nH]c2ccc(Cl)cc12,> 10000,,-3.7,,
CCCC(=O)Nc1ccc(CCNC(=O)c2[nH]c3ccc(Cl)cc3c2CC)cc1,> 10000,< 30,43,< 30,
CCc1c(C(=O)NCCc2ccccc2)[nH]c2ccc(Cl)cc12,3150,< 30,-6.2,< 30,
CCc1c(C(=O)NCCc2ccc(OC)cc2)[nH]c2ccc(Cl)cc12,2560,< 30,,< 30,
CCCN(CCC)c1ccc(CCNC(=O)c2[nH]c3ccc(Cl)cc3c2CC)cc1,1800,< 30,,< 30,
CCc1c(C(=O)NCCc2ccc(N3CCCCC3)cc2)[nH]c2ccc(Cl)cc12,853,< 30,,< 30,Dose-dependent effect
CCc1c(C(=O)NCCc2ccc3c(c2)OCO3)[nH]c2ccc(Cl)cc12,4320,< 30,25.8,< 30,
CCc1c(C(=O)NCCc2cccc(Cl)c2)[nH]c2ccc(Cl)cc12,831,< 30,24.8,< 30,
CCc1c(C(=O)NCCc2ccc(N(C)C)cc2)[nH]c2ccc(Cl)cc12,787,< 30,,< 30,
CCc1c(C(=O)NCCc2cccc(O)c2)[nH]c2ccc(Cl)cc12,> 10000,< 30,-0.1,< 30,
O=C(NCCc1ccc(N2CCCCC2)cc1)c1cc2cc(F)ccc2[nH]1,319,< 30,20.8,< 30,
CCc1c(C(=O)NCCc2ccc(Cl)c(Cl)c2)[nH]c2ccc(Cl)cc12,2170,< 30,-3.2,< 30,

SMILES,IC50 (Cannabinoid receptor 1 [1]) [nM],Activity [2] [%],inhibition [3] [%],Activity (Cannabinoid receptor 1 [4]) [%],Activity (Cannabinoid receptor 1 [5])
CCc1c(C(=O)NCCc2ccc(NC(C)=O)cc2)[nH]c2ccc(Cl)cc12,> 10000,< 30,-3.3,< 30,
Cc1c(C(=O)NCCc2ccc(N3CCCCC3)cc2)[nH]c2ccc(F)cc12,279,< 30,-8.2,< 30,
CCc1c(C(=O)Nc2cccc(-c3cccc(N(C)C)n3)c2)[nH]c2ccc(Cl)cc12,> 10000,< 30,,< 30,
CCc1c(C(=O)NCCc2ccc(Cl)cc2)[nH]c2ccc(Cl)cc12,2500,< 30,-4.8,< 30,
CCCCCC(=O)Nc1ccc(CCNC(=O)c2[nH]c3ccc(Cl)cc3c2CC)cc1,> 10000,< 30,1,< 30,
O=C(NCCc1ccc(N2CCCCC2)cc1)c1cc2cc(Cl)ccc2[nH]1,212,< 30,15,< 30,
CCc1c(C(=O)N2CCN(c3ccccc3)CC2)[nH]c2ccc(Cl)cc12,> 10000,< 30,,< 30,
CCN(CC)c1ccc(CCNC(=O)c2cc3cc(F)ccc3[nH]2)cc1,318,< 30,,< 30,
CCc1c(C(=O)NCCc2ccc(C(C)(C)C)cc2)[nH]c2ccc(Cl)cc12,2430,< 30,,< 30,
CCc1c(C(=O)N2CCN(c3ccc(Cl)cc3)CC2)[nH]c2ccc(Cl)cc12,> 10000,< 30,,< 30,
CCc1c(C(=O)NCCc2ccc(N(CC)CC)cc2)[nH]c2ccc(F)cc12,361,< 30,,< 30,
CCN(CC)c1ccc(CCNC(=O)c2[nH]c3ccc(F)cc3c2C)cc1,151,< 30,,< 30,
CCc1c(C(=O)NCCc2cccc(OC)c2)[nH]c2ccc(Cl)cc12,2100,< 30,-6,< 30,
CCc1c(C(=O)NCCc2ccc(N3CCCCC3)cc2)[nH]c2ccc(F)cc12,605,< 30,,< 30,
CCc1c(C(=O)NCCc2ccccc2Cl)[nH]c2ccc(Cl)cc12,5810,< 30,28.5,< 30,
CCc1c(C(=O)NCCc2ccc(N(C)C)cc2)[nH]c2ccc(F)cc12,205,< 30,,< 30,Dose-dependent effect
CCc1c(C(=O)NCCc2ccc(OC)c(O)c2)[nH]c2ccc(Cl)cc12,> 10000,< 30,-7,< 30,
